Assay results: ChEMBL document CHEMBL1165887, “Structure-activity relationships of monomeric C2-aryl pyrrolo[2,1-c][1,4]benzodiazepine (PBD) antitumor agents” (J Med Chem, 2010)

How the values were obtained:
K562 = test: Cytotoxicity against human K562 cells after 96 hrs by alamar blue assay; type: functional, cell-based; settings: K562, 96 h
How it was run: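 K562 cells kept in RPMI with 10% fetal calf serum and 2 mM glutamine, seeded at 10⁴ cells/mL. Compounds serially diluted in DMSO and added in triplicate; exposure 96 h at 37 °C, 5% CO₂. Alamar Blue (1 μM final) then added for a further 4 h; read by fluorescence emission at 580-620 nm.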

[1] = Growth inhibition of human NCI60 cells after 48 hrs by SRB assay; type: functional; settings: NCI60, 48 h; for CC50: read-out: LC50 (the source's name)

Structure (SMILES)	IC50 (K562) [µM]	GI50 [1] [µM]	TGI [1] [µM]	CC50 [1] [µM]
COc1cc2c(cc1OC)C(=O)N1C=C(c3cnn(C)c3)C[C@H]1C=N2	0.0122	0.003	0.05	5.37
COc1cc2c(cc1OC)C(=O)N1C=C(c3ccc(NC(C)=O)cc3)C[C@H]1C=N2	0.0297	0.006	0.2	11.5
COc1cc2c(cc1OC)C(=O)N1C=C(c3cccc(Cl)c3)C[C@H]1C=N2	0.0194	0.017	0.1	0.54
COc1cc2c(cc1OC)C(=O)N1C=C(c3cccc([N+](=O)[O-])c3)C[C@H]1C=N2	0.0581	0.005	0.05	5.62
COc1cc2c(cc1OC)C(=O)N1C=C(c3cccc(C)c3)C[C@H]1C=N2	0.0095	0.005	0.07	7.58
COC(=O)c1cccc(C2=CN3C(=O)c4cc(OC)c(OC)cc4N=C[C@@H]3C2)c1	0.0124	0.005	0.04	7.58
COc1cc2c(cc1OC)C(=O)N1CCC[C@H]1C=N2	0.488	2.14	19	57.5
COc1cc2c(cc1OC)C(=O)N1C=C(c3ccc(C(=O)NCCN(C)C)cc3)C[C@H]1C=N2	0.114	0.019	0.09	3.89
COc1cc2c(cc1OC)C(=O)N1C=C(c3ccc4ccc5cccc6ccc3c4c56)C[C@H]1C=N2	0.0862	0.398	1.44	10.7
COc1cc2c(cc1OC)C(=O)N1C=C(c3cccc(N)c3)C[C@H]1C=N2	0.0595	0.004	0.05	5.89
COc1cc2c(cc1OC)C(=O)N1C=C(/C=C/c3ccc(C(F)(F)F)cc3)C[C@H]1C=N2	0.0312	0.003	0.02	1.1
COc1cc2c(cc1OC)C(=O)N1C=C(/C=C/c3ccccc3)C[C@H]1C=N2	0.0001	0.004	0.02	1.58
COc1cc2c(cc1OC)C(=O)N1C=C(c3cc4ccccc4s3)C[C@H]1C=N2	0.0267	0.005	0.09	0.54
COc1cc2c(cc1OC)C(=O)N1C=C(/C=C/c3ccc(C)cc3)C[C@H]1C=N2	0.0411	0.002	0.05	0.44
COc1cc2c(cc1OC)C(=O)N1C=C(c3ccc(C(=O)O)cc3)C[C@H]1C=N2	> 1	13.2	23.4	25.1
COc1cc2c(cc1OC)C(=O)N1C=C(c3cc4ccccc4o3)C[C@H]1C=N2	0.0108	0.006	0.05	0.44
COc1cc2c(cc1OC)C(=O)N1C=C(c3cn[nH]c3)C[C@H]1C=N2	0.0201	0.012	0.27	6.46
COc1cc2c(cc1OC)C(=O)N1C=C(c3ccc(Cl)c(Cl)c3)C[C@H]1C=N2	0.106	0.003	0.05	3.02
COc1cc2c(cc1OC)C(=O)N1C=C(c3ccc(C(=O)NCCCN(C)C)cc3)C[C@H]1C=N2	0.165	0.058	0.83	35.5
COc1cc2c(cc1OC)C(=O)N1C=C(c3cccc4c3oc3ccccc34)C[C@H]1C=N2	0.162	0.049	0.21	2.82
COc1cc2c(cc1OC)C(=O)N1C=C(c3cccc(OC(F)(F)F)c3)C[C@H]1C=N2	0.0765	0.006	0.18	7.24
COc1cc2c(cc1OC)C(=O)N1C=C(c3ccc(Br)cc3)C[C@H]1C=N2	0.237	–	–	–
COc1cc2c(cc1OC)C(=O)N1C=C(c3cccc(C(=O)O)c3)C[C@H]1C=N2	> 1	–	–	–
